How the values were obtained:
[1] = tested on: SN12C; experiment: Antiproliferative activity against human SN12C cells assessed as cell growth inhibition at 10 uM incubated for 48 hrs by sulforhodamine B assay relative to control; format: functional
In short: (§1)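 NCI-60 single-dose screen at 10^-5 M. Cells grown in RPMI 1640 with 5% FBS and 2 mM L-glutamine, plated at 5,000–40,000 cells/well, and preincubated 24 h. Drug (DMSO stock) added and incubated 48 h at 37 °C, 5% CO2. Adherent cells fixed with cold TCA, stained with 0.4% SRB in 1% acetic acid, dye solubilized in 10 mM trizma base, A515 read. Percent growth taken against time-zero and untreated control.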

[2] = n-Octanol/phosphate buffer partition coefficient, logP of the compound at pH 7.4 incubated for 85 mins by shake-flask method; format: physicochemical
In short: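 Octanol–water partition by shake-flask: n-octanol with 0.15 M phosphate buffer pH 7.4 at 10:1 volumes. Buffer-phase absorbance read before mixing, then shaken 50 min and centrifuged at 2500 rpm for 35 min. Buffer absorbance read again; P = (Ai−Af)/Af × Vw/Vo.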

[3] = tested on: NCI-H522; experiment: Antiproliferative activity against human NCI-H522 cells assessed as cell growth inhibition at 10 uM incubated for 48 hrs by sulforhodamine B assay relative to control; format: functional; in short: as §1
[4] = tested on: MOLT-4; experiment: Antiproliferative activity against human MOLT-4 cells assessed as cell growth inhibition at 10 uM incubated for 48 hrs by sulforhodamine B assay relative to control; format: functional; in short: as §1
[5] = tested on: U-251; experiment: Antiproliferative activity against human U-251 cells assessed as cell growth inhibition at 10 uM incubated for 48 hrs by sulforhodamine B assay relative to control; format: functional; in short: as §1
[6] = tested on: HOP-92; experiment: Antiproliferative activity against human HOP-92 cells assessed as cell growth inhibition at 10 uM incubated for 48 hrs by sulforhodamine B assay relative to control; format: functional
In short: (§2)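 NCI-60 one-dose prescreen at 10^-5 M. Cells grown in RPMI 1640 with 5% FBS and 2 mM glutamine, preincubated 24 h, then exposed 48 h at 37 °C. Adherent lines TCA-fixed, SRB-stained, A515 read. Growth percent relative to time-zero and control; negative values mean cell kill.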

[7] = tested on: CCRF-CEM; experiment: Antiproliferative activity against human CCRF-CEM cells assessed as cell growth inhibition at 10 uM incubated for 48 hrs by sulforhodamine B assay relative to control; format: functional
In short: (§3)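 Single-dose NCI-60 prescreen at 10^-5 M. Cells in RPMI 1640 with 5% FBS and 2 mM L-glutamine, seeded 5,000–40,000 cells/well with 24 h preincubation, then drug exposure for 48 h at 37 °C under 5% CO2. Growth read by SRB staining of TCA-fixed cells at 515 nm against time-zero and untreated controls. Negative growth values denote cell kill.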

[8] = tested on: NCI-H460; experiment: Antiproliferative activity against human NCI-H460 cells assessed as cell growth inhibition at 10 uM incubated for 48 hrs by sulforhodamine B assay relative to control; format: functional; in short: as §1
[9] = tested on: BT-549; experiment: Antiproliferative activity against human BT-549 cells assessed as cell growth inhibition at 10 uM incubated for 48 hrs by sulforhodamine B assay relative to control; format: functional; in short: as §3
[10] = tested on: SK-MEL-5; experiment: Antiproliferative activity against human SK-MEL-5 cells assessed as cell growth inhibition at 10 uM incubated for 48 hrs by sulforhodamine B assay relative to control; format: functional; in short: as §1
[11] = tested on: SR; experiment: Antiproliferative activity against human SR cells assessed as cell growth inhibition at 10 uM incubated for 48 hrs by sulforhodamine B assay relative to control; format: functional; in short: as §1
[12] = tested on: HCT-116; experiment: Antiproliferative activity against human HCT-116 cells assessed as cell growth inhibition at 10 uM incubated for 48 hrs by sulforhodamine B assay relative to control; format: functional; in short: as §2
[13] = tested on: NCI-H23; experiment: Antiproliferative activity against human NCI-H23 cells assessed as cell growth inhibition at 10 uM incubated for 48 hrs by sulforhodamine B assay relative to control; format: functional; in short: as §1
[14] = tested on: SNB-75; experiment: Antiproliferative activity against human SNB-75 cells assessed as cell growth inhibition at 10 uM incubated for 48 hrs by sulforhodamine B assay relative to control; format: functional; in short: as §1
[15] = tested on: UO-31; experiment: Antiproliferative activity against human UO-31 cells assessed as cell growth inhibition at 10 uM incubated for 48 hrs by sulforhodamine B assay relative to control; format: functional; in short: as §1
[16] = tested on: 786-0; experiment: Antiproliferative activity against human 786-0 cells assessed as cell growth inhibition at 10 uM incubated for 48 hrs by sulforhodamine B assay relative to control; format: functional; in short: as §3
[17] = tested on: MDA-MB-231; experiment: Antiproliferative activity against human MDA-MB-231 cells assessed as cell growth inhibition at 10 uM incubated for 48 hrs by sulforhodamine B assay relative to control; format: functional; in short: as §1
[18] = tested on: UACC-62; experiment: Antiproliferative activity against human UACC-62 cells assessed as cell growth inhibition at 10 uM incubated for 48 hrs by sulforhodamine B assay relative to control; format: functional; in short: as §1
[19] = tested on: A498; experiment: Antiproliferative activity against human A498 cells assessed as cell growth inhibition at 10 uM incubated for 48 hrs by sulforhodamine B assay relative to control; format: functional; in short: as §3
[20] = tested on: OVCAR-8; experiment: Antiproliferative activity against human OVCAR-8 cells assessed as cell growth inhibition at 10 uM incubated for 48 hrs by sulforhodamine B assay relative to control; format: functional; in short: as §1
[21] = tested on: T47D; experiment: Antiproliferative activity against human T47D cells assessed as cell growth inhibition at 10 uM incubated for 48 hrs by sulforhodamine B assay relative to control; format: functional; in short: as §1
[22] = tested on: HCT-15; experiment: Antiproliferative activity against human HCT-15 cells assessed as cell growth inhibition at 10 uM incubated for 48 hrs by sulforhodamine B assay relative to control; format: functional; in short: as §2
[23] = tested on: HL-60; experiment: Antiproliferative activity against human HL-60 cells assessed as cell growth inhibition at 10 uM incubated for 48 hrs by sulforhodamine B assay relative to control; format: functional; in short: as §2
[24] = tested on: MDA-MB-468; experiment: Antiproliferative activity against human MDA-MB-468 cells assessed as cell growth inhibition at 10 uM incubated for 48 hrs by sulforhodamine B assay relative to control; format: functional; in short: as §1
[25] = tested on: KM12; experiment: Antiproliferative activity against human KM12 cells assessed as cell growth inhibition at 10 uM incubated for 48 hrs by sulforhodamine B assay relative to control; format: functional; in short: as §1
[26] = tested on: LOX IMVI; experiment: Antiproliferative activity against human LOX IMVI cells assessed as cell growth inhibition at 10 uM incubated for 48 hrs by sulforhodamine B assay relative to control; format: functional; in short: as §1
[27] = tested on: K562; experiment: Antiproliferative activity against human K562 cells assessed as cell growth inhibition at 10 uM incubated for 48 hrs by sulforhodamine B assay relative to control; format: functional; in short: as §1
[28] = tested on: A549; experiment: Antiproliferative activity against human A549 cells assessed as cell growth inhibition at 10 uM incubated for 48 hrs by sulforhodamine B assay relative to control; format: functional; in short: as §3
[29] = tested on: HT-29; experiment: Antiproliferative activity against human HT-29 cells assessed as cell growth inhibition at 10 uM incubated for 48 hrs by sulforhodamine B assay relative to control; format: functional; in short: as §1
[30] = tested on: RPMI-8226; experiment: Antiproliferative activity against human RPMI-8226 cells assessed as cell growth inhibition at 10 uM incubated for 48 hrs by sulforhodamine B assay relative to control; format: functional; in short: as §1
[31] = tested on: DU-145; experiment: Antiproliferative activity against human DU-145 cells assessed as cell growth inhibition at 10 uM incubated for 48 hrs by sulforhodamine B assay relative to control; format: functional; in short: as §2
[32] = tested on: PC-3; experiment: Antiproliferative activity against human PC-3 cells assessed as cell growth inhibition at 10 uM incubated for 48 hrs by sulforhodamine B assay relative to control; format: functional; in short: as §1
[33] = tested on: NCI-H226; experiment: Antiproliferative activity against human NCI-H226 cells assessed as cell growth inhibition at 10 uM incubated for 48 hrs by sulforhodamine B assay relative to control; format: functional; in short: as §1
[34] = tested on: TK-10; experiment: Antiproliferative activity against human TK-10 cells assessed as cell growth inhibition at 10 uM incubated for 48 hrs by sulforhodamine B assay relative to control; format: functional; in short: as §1
[35] = tested on: RXF 393; experiment: Antiproliferative activity against human RXF 393 cells assessed as cell growth inhibition at 10 uM incubated for 48 hrs by sulforhodamine B assay relative to control; format: functional; in short: as §1
[36] = tested on: SF-539; experiment: Antiproliferative activity against human SF-539 cells assessed as cell growth inhibition at 10 uM incubated for 48 hrs by sulforhodamine B assay relative to control; format: functional; in short: as §1
[37] = tested on: HCC 2998; experiment: Antiproliferative activity against human HCC 2998 cells assessed as cell growth inhibition at 10 uM incubated for 48 hrs by sulforhodamine B assay relative to control; format: functional; in short: as §2
[38] = tested on: Hs-578T; experiment: Antiproliferative activity against human Hs-578T cells assessed as cell growth inhibition at 10 uM incubated for 48 hrs by sulforhodamine B assay relative to control; format: functional; in short: as §1
[39] = tested on: SK-MEL-2; experiment: Antiproliferative activity against human SK-MEL-2 cells assessed as cell growth inhibition at 10 uM incubated for 48 hrs by sulforhodamine B assay relative to control; format: functional; in short: as §1
[40] = tested on: SNB-19; experiment: Antiproliferative activity against human SNB-19 cells assessed as cell growth inhibition at 10 uM incubated for 48 hrs by sulforhodamine B assay relative to control; format: functional; in short: as §1
[41] = tested on: IGROV-1; experiment: Antiproliferative activity against human IGROV-1 cells assessed as cell growth inhibition at 10 uM incubated for 48 hrs by sulforhodamine B assay relative to control; format: functional; in short: as §1
[42] = tested on: ACHN; experiment: Antiproliferative activity against human ACHN cells assessed as cell growth inhibition at 10 uM incubated for 48 hrs by sulforhodamine B assay relative to control; format: functional; in short: as §3

Row | logD at 1.417 h [2] | SMILES | inhibition at 10 µM [3] [%] | inhibition at 10 µM [4] [%] | inhibition at 10 µM [5] [%] | inhibition at 10 µM [6] [%] | inhibition at 10 µM [7] [%] | inhibition at 10 µM [10] [%] | inhibition at 10 µM [11] [%] | inhibition at 10 µM [12] [%] | inhibition at 10 µM [13] [%] | inhibition at 10 µM [15] [%] | inhibition at 10 µM [16] [%] | inhibition at 10 µM [17] [%] | inhibition at 10 µM [18] [%] | inhibition at 10 µM [19] [%] | inhibition at 10 µM [20] [%] | inhibition at 10 µM [21] [%] | inhibition at 10 µM [22] [%] | inhibition at 10 µM [23] [%] | inhibition at 10 µM [24] [%] | also measured
1 | 1.38 | c1csc(-c2cn3ccnc3c(-c3ccc4ncn(C5CCCCC5)c4c3)n2)c1 | 13.2 | 30.8 | 3.92 | 32.5 | 46.4 | 8.05 | 27.2 | 21.1 | 5.95 | 10.9 | 4.1 | 10.8 | 24.8 | 25 | 9.34 | 70.3 | 2.33 | 26.6 | 15.1 | inhibition at 10 µM [1]: 2.84%; inhibition at 10 µM [8]: 1.3%; inhibition at 10 µM [9]: 12.2%; inhibition at 10 µM [14]: 8.13%; inhibition at 10 µM [25]: 4.89%; inhibition at 10 µM [26]: 1.07%; inhibition at 10 µM [27]: 26.9%; inhibition at 10 µM [28]: 5.33%; inhibition at 10 µM [29]: 0.09%; inhibition at 10 µM [30]: 52.3%; inhibition at 10 µM [31]: 5.07%; inhibition at 10 µM [32]: 49.1%; inhibition at 10 µM [33]: 17.1%
2 | 1.81 | c1cn2cc(-c3ccsc3)nc(-c3ccc4ncn(C5CCCCC5)c4c3)c2n1 | 10.2 | 30 | 6.09 | 27.8 | 29.2 | 25 | 14.3 | 13.3 | 10 | 23.1 | 6.35 | 1.35 | 18.4 | 20.1 | 12.1 | 63.7 | 1.37 | 18.4 | 21.8 | inhibition at 10 µM [34]: 3.37%; inhibition at 10 µM [35]: 8.63%; inhibition at 10 µM [36]: 6.29%; inhibition at 10 µM [37]: 2.18%; inhibition at 10 µM [25]: 15.4%; inhibition at 10 µM [38]: 5.56%; inhibition at 10 µM [26]: 4.9%; inhibition at 10 µM [39]: 3.68%; inhibition at 10 µM [27]: 22%; inhibition at 10 µM [40]: 0.39%; inhibition at 10 µM [28]: 3.97%; inhibition at 10 µM [41]: 1.51%; inhibition at 10 µM [29]: 5.68%; inhibition at 10 µM [42]: 5.76%; inhibition at 10 µM [30]: 37.9%; inhibition at 10 µM [31]: 1.36%; inhibition at 10 µM [32]: 19.9%; inhibition at 10 µM [33]: 6.34%

— ChEMBL document CHEMBL5247578, “Effective synthesis of benzimidazoles-imidazo[1,2-a]pyrazine conjugates: A comparative study of mono-and bis-benzimidazoles for antitumor activity” (Eur J Med Chem, 2019)
